Measurements: ChEMBL document CHEMBL1148783, “Selection of a respiratory syncytial virus fusion inhibitor clinical candidate, part 1: improving the pharmacokinetic profile using the structure-property relationship” (J Med Chem, 2007)

Legend:
[1] = Cytotoxicity against HeLaM cells; assay type: cell-based, M-HeLa; settings: human
[2] = test system: Respiratory syncytial virus; assay: Antiviral activity against RSV in HeLaM cells; assay type: functional, organism-based; settings: human respiratory syncytial virus
Summary of the method: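 HeLaM epithelial-like cells infected with RSV with or without a range of compound concentrations, with virus, cell and cytotoxicity controls and ribavirin as reference in each test. After one week of incubation, viability was read by MTT and spectrophotometric OD. pEC50 was calculated from the OD values.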

[3] = Half life (24 to 96 hrs) in Sprague-Dawley rat lung; assay type: ADME, tissue-based
Summary of the method: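 Lung half-life came from IV-dosed male Sprague-Dawley rats (1 mg/kg, 10 min tail-vein infusion), with three animals per time point. Lungs were homogenized in water (1/9 w/v) and analyzed by LC-MS/MS, using the concentrations measured between 24 and 96 h post-dose.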

[4] = Drug level in Sprague-Dawley rat lung after 24 hrs; assay type: ADME, tissue-based; settings: read-out: Drug uptake
Summary of the method: (§1)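 Male Sprague-Dawley rats (250-300 g) were given a 10 min tail-vein infusion at a final dose of 1 mg/kg. Three rats per time point were killed at 4, 24, 96 and 168 h. Plasma was taken from EDTA blood, and lung was homogenized 1/9 w/v in demineralized water. Samples were stored at ≤-18 °C and quantified by a qualified LC-MS/MS method.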

[5] = Drug level in Sprague-Dawley rat lung after 4 hrs; assay type: ADME, tissue-based; settings: read-out: Drug uptake; summary of the method: as §1
[6] = Drug level in Sprague-Dawley rat lung after 96 hrs; assay type: ADME, tissue-based; settings: read-out: Drug uptake; summary of the method: as §1
[7] = Drug level in Sprague-Dawley rat plasma after 4 hrs; assay type: ADME, cell-free; settings: read-out: Drug uptake; summary of the method: as §1
[8] = Drug level in Sprague-Dawley rat lung after 168 hrs; assay type: ADME, tissue-based; settings: read-out: Drug uptake; summary of the method: as §1
[9] = Drug level in Sprague-Dawley rat plasma after 24 hrs; assay type: ADME, cell-free; settings: read-out: Drug uptake; summary of the method: as §1

SMILES	CC50 [1]	EC50 [2]	half-life [3]	other results
Cc1cc(C)c2nc(NCCCO)n(Cc3nc(C)ccc3O)c2c1	63.1 µM	0.158 µM		
Cc1ccc(O)c(Cn2c(NC3CCN(CC(O)CN(C)C)CC3)nc3c(C)cccc32)n1 (stereo not drawn)	> 100 µM	0.00316 µM	556 h	
Cc1cc(C)c2nc(NCCc3ccccc3)n(Cc3nc(C)ccc3O)c2c1	6.31 µM	> 100 µM		
Cc1ccc(O)c(Cn2c(NC3CCN(CCN4CCCC4)CC3)nc3c(C)cccc32)n1	39.8 µM	0.01 µM	206 h	
Cc1ccc(O)c(Cn2c(NC3CCN(CCN)CC3)nc3c(C)cccc32)n1 [JNJ 2408068]	> 100 µM	0.000251 µM	153 h	concentration at 24 h [4]: 559 ng/mL; concentration at 4 h [5]: 576 ng/mL; concentration at 96 h [6]: 439 ng/mL; concentration at 4 h [7]: 0.97 ng/mL; concentration at 168 h [8]: 387 ng/mL; concentration at 24 h [9]: 0.33 ng/mL
NCCN1CCC(Nc2nc3ccccc3[nH]2)CC1				concentration at 24 h [4]: 295 ng/mL; concentration at 4 h [5]: 247 ng/mL; concentration at 96 h [6]: 83.7 ng/mL; concentration at 4 h [7]: 11.8 ng/mL; concentration at 168 h [8]: 37.8 ng/mL; concentration at 24 h [9]: 6.1 ng/mL
Cc1cc(C)c2nc(NCCCN3CCOCC3)n(Cc3nc(C)ccc3O)c2c1	50.1 µM	0.126 µM	14 h	
Cc1ccc(O)c(Cn2c(NC3CCN(CCCS(N)(=O)=O)CC3)nc3c(C)cccc32)n1	> 100 µM	0.0126 µM	57 h	
Cc1ccc(O)c(Cn2c(NC3CCN(CCO)CC3)nc3c(C)cccc32)n1	> 100 µM	0.02 µM	29 h	
Cc1ccc(O)c(Cn2c(NC3CCN(C)CC3)nc3c(C)cccc32)n1	50.1 µM	0.158 µM		
CNCCCNc1nc2c(C)cc(C)cc2n1Cc1nc(C)ccc1O	50.1 µM	0.000631 µM	93 h	
CNS(=O)(=O)CCCN1CCC(Nc2nc3c(C)cccc3n2Cc2nc(C)ccc2O)CC1	79.4 µM	0.0501 µM	32 h	
Cc1ccc(O)c(Cn2c(NC3CCN(CCC(N)=O)CC3)nc3c(C)cccc32)n1	> 100 µM	0.0501 µM	46 h	
CCCCNc1nc2c(C)cc(C)cc2n1Cc1nc(C)ccc1O	7.94 µM	> 100 µM		
Cc1cc(C)c2nc(NCC(O)CO)n(Cc3nc(C)ccc3O)c2c1 (stereo not drawn)	50.1 µM	0.0398 µM	< 24 h	
Cc1ccc(O)c(Cn2cnc3c(C)cccc32)n1				concentration at 4 h [5]: 3.9 ng/mL
Cc1ccc(O)c(Cn2c(NC3CCN(CCN)CC3)nc3ccccc32)n1	> 100 µM	0.000316 µM	211 h	
CC(=O)NCCNc1nc2c(C)cc(C)cc2n1Cc1nc(C)ccc1O	12.6 µM	5.01 µM		
Cc1ccc(O)c(Cn2c(NC3CCN(CCN4CCOCC4)CC3)nc3c(C)cccc32)n1	63.1 µM	0.158 µM	35 h	
Cc1cc(C)c2nc(NCCCN)n(Cc3nc(C)ccc3O)c2c1	> 100 µM	0.000251 µM	68 h	
Cc1cc(C)c2nc(NCCCN3CCN(C)CC3)n(Cc3nc(C)ccc3O)c2c1	50.1 µM	0.0251 µM	80 h	
Cc1cc(C)c2nc(NCCNc3ccccc3)n(Cc3nc(C)ccc3O)c2c1	3.16 µM	> 100 µM		
Cc1ccc(O)c(Cn2c(NC3CCN(CC(O)C(C)(C)C)CC3)nc3c(C)cccc32)n1 (stereo not drawn)	39.8 µM	0.794 µM		
Cc1ccc(O)c(Cn2c(NC3CCN(CCC(=O)O)CC3)nc3c(C)cccc32)n1	> 100 µM	0.158 µM		
Cc1ccc(O)c(Cn2c(NC3CCN(CCC(C)C)CC3)nc3c(C)cccc32)n1	> 100 µM	0.631 µM		
